High-throughput results: PubChem, several laboratories
PKA-R1A activ = activates the PKA-R1A holoenzyme complex; P00514+P68181; PKA-R1A dissociation, Cy5-IP20 fluorescence polarization; scaled: DMSO 0%, 113 µM cGMP 100%; activation, % at 11.4 µM; 0.083% of 340,000 active; AID 504707;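 active = percent activation above the mean of all tested compounds plus 3 SD, cut at about 19% in these data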;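 note: higher means more PKAc released from R1A so a rise in polarization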
T cell HTS = T cell immune modulators affecting CD8 T cell-vesicle binding; 2C CD8+ T cell-vesicle binding, flow cytometry; hits give low values; response (vesicle binding), % at 7 µM; 0.068% of 330,000 active; AID 2052;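 active = response, share of CD8 T cells binding vesicles, and their 90th percentile fluorescence all below set limits, cut at about 80% in these data, passing the limit was not always enough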;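 note: values below 100% mean blocked vesicle binding to the CD8+ T cells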
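Assay system – 2C mouse CD8+ T cells · Also added – QL9-loaded Drosophila micro-vesicles · Timing – Cell–vesicle co-incubation 1.5 h at 37 °C, staining 20 min on ice · Signal – flow cytometry of vesicle-bound cells · Measure – percent CD8+ FL2 mean versus row control · Controls – Peptide-free naked vesicles (low) and QL9 vesicles with 0.7% DMSO vehicle (high)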
PKA-R2B act = activators of human PKA-R2B complex. AID 504700. P22694+P31323. PKA-R2B holoenzyme dissociation, Cy5-IP20 fluorescence polarization; R2B truncated from residue 108, S112A mutant; 0% DMSO only, 100% 113 µM cGMP. 0.079% of 340,000 active. activation, % at 11.4 µM;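 active = activation above a cutoff set at the mean over all compounds plus 3 SD, cut at about 18% in these data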;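 note: higher means more holoenzyme dissociation and a rise in polarization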
Target sequence (P31323 whole entry, looked up, other chains not shown, the tested form may be a part): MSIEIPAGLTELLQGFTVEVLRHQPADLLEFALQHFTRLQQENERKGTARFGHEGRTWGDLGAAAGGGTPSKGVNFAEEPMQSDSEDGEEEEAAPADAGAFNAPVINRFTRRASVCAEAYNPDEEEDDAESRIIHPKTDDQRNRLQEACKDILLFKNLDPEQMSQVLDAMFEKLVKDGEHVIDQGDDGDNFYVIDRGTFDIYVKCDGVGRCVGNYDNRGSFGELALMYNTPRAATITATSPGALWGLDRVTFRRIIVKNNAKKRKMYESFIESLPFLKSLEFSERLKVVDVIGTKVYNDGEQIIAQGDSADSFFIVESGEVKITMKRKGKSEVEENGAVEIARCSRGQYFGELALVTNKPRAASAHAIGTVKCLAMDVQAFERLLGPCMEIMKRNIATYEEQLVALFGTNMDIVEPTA
HKDC1 inhibitor = HKDC1 (human) hexokinase inhibition; inhibition, % at 20 µM; recombinant HKDC1, G6PDH/diaphorase resazurin coupled fluorescence; AID 493160; 0.16% of 340,000 active;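 active = inhibition above about 35% when tested at 20 µM, limit read from the data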;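 note: plate controls were DMSO wells with enzyme for no effect and DMSO wells lacking enzyme for full effect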
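Test system: recombinant HKDC1 (HK5) hexokinase enzyme, produced in-house; Amount: enzyme 5 µg/mL final; Buffer or medium: Tris pH 8.0 buffer with MgCl2, Tween-20, BSA, BME; Reagent: glucose and ATP substrates; Doses: 20 µM test compound, 1% DMSO; Incubation: 90 min reaction incubation at room temperature, dark; Detection: resorufin fluorescence at 613 nm.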
ATG4B inhibitor = inhibitors of human ATG4B cysteine protease. AID 504462. Q9Y4P1. inhibition, % at 8.33 µM. ATG4B cleavage of LC3-PLA2, NBD-HPC fluorescence, 1 h. 0.51% of 340,000 active; in the data active = inhibition above about 40%
PfGluPho inh = PfG6PD (Plasmodium falciparum) enzyme inhibition. PfGluPho enzyme, NADPH resazurin-diaphorase fluorescence. inhibition, % at 20 µM. 0.78% of 350,000 active. AID 504690;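 active = inhibition reaching at least a set limit at 20 µM in the primary screen, cut at about 59% in these data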;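 note: 0% = DMSO wells with substrate and 100% = DMSO wells lacking glucose-6-phosphate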
An asterisk follows results filed as active; . = no result shown. Most compounds without a hit are left out; they make up all but 1.6% or so of the library.

SMILES | PKA-R1A activ | T cell HTS | PKA-R2B act | HKDC1 inhibitor | ATG4B inhibitor | PfGluPho inh
Cn1c(O)c(N=NC(=O)c2ccccc2O)c2ccccc21 | -1 | 305 | -15 | -2 | -4 | 34
Cc1cc(=O)c2cc3nc(-c4cccnc4)oc3c(Br)c2o1 | . | 0.0* | . | . | . | .
O=C(/C=C/c1ccccc1[N+](=O)[O-])Nc1cc(S(=O)(=O)N2CCOCC2)ccc1N1CCOCC1 | -6 | . | -3 | 0 | -2 | 12
O=C(Oc1ccc(-c2nnco2)cc1)N1CCCCC1 | -13 | 76* | -9 | -4 | 3 | -4
Oc1ccc(N=Cc2ccc(OCc3ccccc3)cc2)cc1 | 0 | 334 | 7 | 0 | 5 | 87*
CN(C)CC1CC/C(=C\c2ccc(O)cc2)C1=O (stereo not drawn) | -2 | . | -1 | 7 | -9 | 61*
O=c1c2ccccc2sn1-c1cc(S(=O)(=O)N2CCOCC2)ccc1N1CCOCC1 | -9 | 294 | -2 | 0 | -12 | 111*
O=C(C1CCN(c2ncnc3c2nc2n3CCCCC2)CC1)N1CCN(c2ccccc2F)CC1 | 3 | 219 | 0 | 1 | 13 | -4
CCOc1ccc(/C=C2\SC(=S)N(CCC(=O)Nc3ccccc3C(=O)O)C2=O)cc1 | -5 | 229 | 4 | 18 | 23 | -1
CSc1ncnc2c1ncn2CCCNCc1ccccn1 | -8 | . | 0 | . | . | -1
CCC(=O)OC1(C)C(=O)C=C2C=C(c3ccsc3)OC=C2C1=O (stereo not drawn) | -3 | 520 | -11 | 17 | 82* | 21
COc1ccc(CN2C(=O)c3cccnc3C2Nc2cc(Cl)ccc2OC)cc1 (stereo not drawn) | -6 | 105 | -5 | 52* | -4 | 7
O=c1oc2cc(Oc3ccc(C(F)(F)F)cc3[N+](=O)[O-])ccc2c2c1CCC2 | -11 | 168 | -3 | -5 | 2 | 0
Cc1c(C(=O)NCCN2C(=O)S/C(=C\c3cccnc3)C2=O)cccc1[N+](=O)[O-] | -10 | 19* | -6 | -4 | -7 | 22
O=C(COC(=O)c1ccccc1SCC(=O)NC1CCS(=O)(=O)C1)NC1CCS(=O)(=O)C1 (stereo not drawn) | 4 | 510 | -4 | -13 | 2 | -13
CC(=O)c1cc(O)c2ccccc2c1O | -10 | 258 | 1 | 44* | 1 | 48
COc1cc(C)ccc1OCc1cc(C(=O)NCCN2CCOCC2)no1 | -7 | 635 | 7 | -4 | -2 | 2
C[C@H](CO)N1C[C@H](C)[C@H](CN(C)Cc2ccccc2)Oc2ncc(Br)cc2C1=O | 5 | . | 3 | . | . | -7
O=C(/C=C/c1ccco1)N(Cc1cccc(F)c1)C1CCS(=O)(=O)C1 (stereo not drawn) | -13 | 244 | -1 | 1 | -5 | 23
CCN(CC)c1ccc2c(Cl)cc(=O)oc2c1 | . | 52* | . | 1 | 4 | -21
Cc1ccc(/C=C/C(=O)N2CCN(S(=O)(=O)c3c(C)c(C)cc(C)c3C)CC2)o1 | -6 | 364 | -9 | -3 | 14 | 44
Cc1c(C=C(C#N)c2ccc([N+](=O)[O-])cc2)c(=O)n(-c2ccccc2)n1C | 5 | . | -2 | 11 | 1 | -11
CCn1c(SCC(=O)Nc2cccc(OC)c2)nc2c(c1=O)SCC2 | 5 | 384 | 4 | 7 | -5 | 6
CCCCn1c(N)c(N(CCOC)C(=O)COC(=O)CCOc2ccccc2C)c(=O)[nH]c1=O | 1 | 526 | -9 | 0 | 7 | -7
O=C(Cc1ccc(Cl)cc1)OCC(=O)N1CCCCCC1 | 1 | 61* | -6 | -6 | -3 | -1
SMILES | PKA-R1A activ | T cell HTS | PKA-R2B act | HKDC1 inhibitor | ATG4B inhibitor | PfGluPho inh
COc1ccc(C2C(C#N)=C(N)Oc3cc(C)n(Cc4ccco4)c(=O)c32)cc1 (stereo not drawn) | 6 | 483 | -3 | 1 | 6 | 23
O=C(CCc1ccccc1)N/N=C/c1cc(Br)ccc1O | -6 | 0.0* | 2 | 5 | -12 | -18
CCN1CCN(C(=S)c2ccc(Cl)cc2)CC1 | -6 | 338 | 4 | -2 | -12 | 81*
COc1ccc(-n2c(SCC(=O)C(C)(C)C)nc3c(sc(=S)n3-c3ccccc3)c2=O)c(OC)c1 | -16 | 138 | 4 | -14 | -4 | 78*
CC1CC(C)CN(S(=O)(=O)c2cc3c4c(c2)CCC(=O)N4CCC3)C1 (stereo not drawn) | -7 | 252 | 8 | 0 | -3 | -9
CCn1c(SCC(=O)Nc2nncs2)nnc1C(C)NC(=O)c1ccccc1Br (stereo not drawn) | -8 | 477 | -7 | -5 | -2 | -24
Cc1cc2nc3ccc(=[N+](C)C)cc-3sc2cc1N | -378 | . | -342 | 47* | 12 | 102*
Cc1sc2ncnc(NCC(C)(C)N3CCOCC3)c2c1C | 0 | 56* | -8 | 2 | -10 | -4
O=C(/C=C/c1ccc(Cl)cc1)c1ccc([N+](=O)[O-])o1 | -7 | 148 | 8 | 54* | 5 | 53
COCCN1CC(C(=O)N2CCC(Oc3ccccc3OC)CC2)CCC1=O (stereo not drawn) | 5 | 653 | -3 | -8 | 22 | -7
CC(C)(C)C1CCC(CN2CCC(CN3C(=O)C(=O)NC[C@@H]3Cc3ccccc3)CC2)CC1 (stereo partly drawn) | 1 | . | -7 | -7 | . | 0
CC1CCN(S(=O)(=O)c2nnc(NC(=O)c3cccc([N+](=O)[O-])c3)s2)CC1 | -16 | 209 | 9 | 6 | 11 | 113*
Clc1ccccc1N=Nc1ccccn1 | -4 | . | -8 | 4 | 2 | 91*
Cc1sc2c(c1C)C(=O)NC(c1ccccc1F)N2 (stereo not drawn) | -9 | 349 | -2 | -10 | 8 | 75*
N=C1SCC(=O)N1c1ccccc1Cl | -1 | 245 | 5 | -5 | 7 | 4
O=C(Nc1cccnc1)c1ccc2nc(-c3ccccc3)c(-c3ccccc3)nc2c1 | -9 | 318 | -2 | -5 | -6 | -8
Cc1cccc(NC(=O)/C(C#N)=C/c2cccc([N+](=O)[O-])c2)n1 | 7 | 504 | -3 | 4 | 3 | -4
COc1ccc(C(=O)N2CCN(c3ccc(NC(=O)Cc4ccccc4)cc3)CC2)cc1 | 0 | 0.0* | -5 | 0 | 7 | -6
N[C@@H](Cc1cc(I)c(Oc2cc(I)c(O)c(I)c2)c(I)c1)C(=O)O | . | 270 | . | 8 | 45* | -15
CCOC(=O)CSc1nc(COc2ccccc2)nc2ccccc12 | -12 | 47* | -5 | -10 | 5 | -9
Cc1ccc(C2(C)NC(=O)N(CC(=O)Nc3cc(S(=O)(=O)N(C)C)ccc3C)C2=O)cc1 (stereo not drawn) | -9 | 390 | -5 | -2 | -8 | -25
O=c1[nH][nH]c(=S)n1C1CCCCC1 | . | 372 | . | -6 | 5 | 95*
O=c1[nH]c2ccccc2c(O)c1O | -2 | 160 | -6 | -10 | -27 | 75*
